# Results gathered from unrelated publications.
# Protocols differ between the studies behind these lines.
# Target: Mitogen-activated protein kinase kinase kinase kinase 4 (MAP4K4, Homo sapiens, UniProt O95819)
Structure (SMILES),test,conditions,remaining binding
O=C(c1ccc(Nc2ncc(Cl)c(-c3ccc(Cl)s3)n2)cc1)N1CCC(N2CCCC2)CC1,"binding, competition with immobilised ligand",1 µM,26%
COc1ccnn2ncc(-c3ccnc(N(C)C)n3)c12,binding,1 µM,93%
Cc1c(C(=O)O)cc(-c2ccc(C3CCNCC3)cc2)c2ccc(-c3ccc(C(F)(F)F)cc3)cc12,"binding, competition with immobilised ligand",1 µM,76%
CN(CCCC(F)(F)F)c1nccc(-c2cnn3ncccc23)n1,binding,1 µM,100%
c1cncc(-c2cccc(Nc3nccc(NC4CCCCC4)n3)c2)c1,"binding, competition with immobilised ligand",10 µM,26%
CS(=O)(=O)NCC[C@H](NC(=O)c1cncc2c1cnn2-c1ccc(F)cc1)c1ccnc(S(C)(=O)=O)c1,"cell-free assay, competition with immobilised ligand",1 µM,86%
CNC(=O)[C@@H]1CC[C@@H](n2c(-c3ccc4cnccc4c3)nc3ccc(C(=O)NCc4cccc(C(N)=O)c4)cc32)C1,"binding, competition with immobilised ligand",1 µM,100%
Cc1cnn2ncc(-c3ccnc(N(C)C)n3)c2c1,binding,1 µM,100%
O=C(c1ccc(Nc2ncc(Cl)c(-c3cc4ccccc4s3)n2)cc1)N1CCC(N2CCCC2)CC1,"binding, competition with immobilised ligand",1 µM,34%
Nc1ncc2c(n1)-c1c([nH]c3ccc(C#CC4CC4)cc13)CCCC2,"binding, competition with immobilised ligand",1 µM,90%
C=CC(=O)N1CCC(C(=O)NCC(=O)N2CCN(c3nc(-c4cnc(N)nc4C(F)F)nc(N4CCOCC4)n3)CC2)CC1,"binding, competition with immobilised ligand",1 µM,80%
Cc1nccc(COC(=O)N2C[C@@H]3[C@@H](CNC(=O)c4ccc5[nH]nnc5c4)[C@@H]3C2)n1,"cell-free assay, competition with immobilised ligand",1 µM,99%
FC(F)(F)Oc1cccc(-c2cnc3ccc(-c4ccncc4)nn23)c1,"cell-free assay, competition with immobilised ligand",5 µM,49%
O=C(NCCCC1CCCCC1)c1ccc(CNC(=O)c2cnn(-c3ccccc3)c2C(F)(F)F)cc1,"cell-free assay, competition with immobilised ligand",0.1 µM,81%
O=C(NCC1CCOCC1)c1n[nH]cc1NC(=O)c1c(F)cccc1F,"binding, competition with immobilised ligand",1 µM,91%
CC1CCCN1c1nccc(-c2cnn3ncccc23)n1 (stereo not drawn),binding,1 µM,100%
O=C1CCc2cc(Nc3cc(OC4CCOCC4)c([N+](=O)[O-])cc3Cl)ccc2N1,"cell-free assay, competition with immobilised ligand",1 µM,100%
N[C@H]1CCN(c2nccc(-c3cnn4ncccc34)n2)C1,binding,1 µM,100%
CC(=O)N1CCC(c2ccc(C(=O)NC(=N)N)cc2C(F)(F)F)CC1,"cell-free assay, competition with immobilised ligand",1 µM,100%
CN(C)c1nccc(-c2cnn3ncccc23)n1,binding,1 µM,87%
O=C(NCCCN1CCOCC1)c1ccc(Nc2ncc(Cl)c(-c3ccc(Cl)s3)n2)cc1,"binding, competition with immobilised ligand",1 µM,67%
